The text below walks through data of ChEMBL document CHEMBL4732162, “Design, synthesis and evaluation of novel ErbB/HDAC multitargeted inhibitors with selectivity in EGFR mutant cell lines” (Eur J Med Chem, 2021).

Experiment [1] deals with NCI-H1975. The experiment in a line: Induction of apoptosis in human NCI-H1975 cells assessed as viable cells at 0.5 uM incubated for 48 hrs by propidium iodide and annexin-V FITC staining based flow cytometry (Rvb =88.95% ). The format is functional. Conditions: read-out: Activity.
Experiment [2] deals with NCI-H1975. The experiment is described as follows: Cytotoxicity against human NCI-H1975 cells assessed as inhibition of colony formation incubated for 7 days by crystal violet based colony formation assay. The format is functional, cell-based. Conditions: dose 0.5-5 µM, time 7.0 day. The method, boiled down: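 NCI-H1975 cells, 1 × 10⁴/well, were seeded in 6-well plates and cultured 12 h. They were then treated with compound for 7 days. Colonies were fixed in 10% buffered formalin for 1 h and stained with crystal violet for 1 h.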

For experiment [3], the target named is Epidermal growth factor receptor (Homo sapiens, UniProt P00533). The experiment in a line: Inhibition of EGFR (unknown origin) by mobility shift assay.
Experiment [4] has as its system NCI-H1975. The experiment is described as follows: Induction of apoptosis in human NCI-H1975 cells assessed as early apoptotic cells at 5 uM incubated for 48 hrs by propidium iodide and annexin-V FITC staining based flow cytometry (reference value: 6.67 %). The format is functional.
The subject of experiment [5] is NCI-H1975. The experiment in a line: Induction of apoptosis in human NCI-H1975 cells assessed as viable cells at 2.5 uM incubated for 48 hrs by propidium iodide and annexin-V FITC staining based flow cytometry (Rvb =88.95% ). Conditions: read-out: Activity. The format is functional.
Experiment [6] concerns NCI-H1975. The experiment is described as follows: Antiinvasive activity against human NCI-H1975 cells measured after 72 hrs by crystal violet dye-based transwell assay. Conditions: dose 0.5-5 µM. The format is functional, cell-based. The method, boiled down: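 NCI-H1975 cells, 1 × 10⁴/well, seeded in serum-free medium in the upper chamber of a transwell insert. The lower chamber held 10% FBS medium with compound at the indicated dilutions, for 72 h. Non-invading cells were swabbed off. Cells on the membrane underside were fixed in 10% buffered formalin for 1 h, stained with crystal violet for 1 h, and imaged in three random fields.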

Experiment [7] has as its target Histone deacetylase (Homo sapiens) (UniProt Q13547+O15379+Q9UBN7+Q92769+Q9UQL6+Q8WUI4+Q9BY41+Q96DB2+P56524+Q9UKV0+Q969S8). The experiment is described as follows: Inhibition of HDAC in human NCI-H1975 cells assessed as increase in histone H3 acetylation at 2.5 uM after 1 to 12 hrs by Western blot analysis. The format is cell-based. Conditions: time lower 1.0 hrs, time upper […].

The test system of experiment [8] is L02. The experiment in a line: cytotoxicity against human HL-7702 cells assessed as reduction of cell viability incubated for 72 hrs by MTT assay. Conditions: L02, 72 h. The format is ADME, cell-based.
Experiment [9] relates to FHC. The experiment is described as follows: Cytotoxicity against human FHC cells assessed as reduction of cell viability incubated for 72 hrs by MTT assay. The format is ADME, cell-based.
Experiment [10] concerns NCI-H1975. The experiment is described as follows: Induction of apoptosis in human NCI-H1975 cells assessed as viable cells at 5 uM incubated for 48 hrs by propidium iodide and annexin-V FITC staining based flow cytometry (Rvb =88.95% ). Conditions: read-out: Activity. The format is functional.

SMILES strings stand for the structures. Calls of active or inactive are those of the source. The calls are words filed in the database; no cut-off is given here.

Sequence of Epidermal growth factor receptor (P00533 whole entry): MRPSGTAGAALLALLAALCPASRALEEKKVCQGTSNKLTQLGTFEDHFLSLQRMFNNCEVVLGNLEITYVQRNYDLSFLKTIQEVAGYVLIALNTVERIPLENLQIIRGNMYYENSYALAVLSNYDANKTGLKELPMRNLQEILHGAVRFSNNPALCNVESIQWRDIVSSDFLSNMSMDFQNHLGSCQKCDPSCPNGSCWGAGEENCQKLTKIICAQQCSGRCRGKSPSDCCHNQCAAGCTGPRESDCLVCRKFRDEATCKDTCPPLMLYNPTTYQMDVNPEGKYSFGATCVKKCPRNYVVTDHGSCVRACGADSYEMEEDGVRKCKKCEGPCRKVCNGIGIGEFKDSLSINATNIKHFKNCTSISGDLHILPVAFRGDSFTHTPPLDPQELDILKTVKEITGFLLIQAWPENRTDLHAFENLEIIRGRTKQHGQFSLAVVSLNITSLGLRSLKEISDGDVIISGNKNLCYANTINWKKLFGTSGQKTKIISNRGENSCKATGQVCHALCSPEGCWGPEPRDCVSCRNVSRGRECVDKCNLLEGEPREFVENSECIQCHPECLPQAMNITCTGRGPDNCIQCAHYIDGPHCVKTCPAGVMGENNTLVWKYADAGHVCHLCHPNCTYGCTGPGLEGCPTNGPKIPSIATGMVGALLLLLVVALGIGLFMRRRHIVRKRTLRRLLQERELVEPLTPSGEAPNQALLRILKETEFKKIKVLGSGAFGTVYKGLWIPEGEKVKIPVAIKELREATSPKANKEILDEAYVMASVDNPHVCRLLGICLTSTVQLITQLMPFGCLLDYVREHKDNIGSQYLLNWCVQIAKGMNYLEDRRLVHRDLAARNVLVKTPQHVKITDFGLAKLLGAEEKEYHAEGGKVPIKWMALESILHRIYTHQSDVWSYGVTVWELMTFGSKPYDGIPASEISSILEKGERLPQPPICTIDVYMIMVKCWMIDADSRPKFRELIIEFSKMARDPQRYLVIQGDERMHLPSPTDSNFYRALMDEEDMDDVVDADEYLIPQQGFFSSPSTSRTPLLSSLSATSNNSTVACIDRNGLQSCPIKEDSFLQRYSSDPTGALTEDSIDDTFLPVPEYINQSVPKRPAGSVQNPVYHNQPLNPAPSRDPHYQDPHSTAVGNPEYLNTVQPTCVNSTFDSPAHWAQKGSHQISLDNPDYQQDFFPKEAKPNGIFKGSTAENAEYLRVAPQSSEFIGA

In the case of `C=CC(=O)Nc1cc2c(Nc3ccc(F)c(Cl)c3)ncnc2cc1OCc1cn(CCCC(=O)NO)nn1`, the viability at 0.5 µM in experiment [1] was determined as 62.6%. For the same compound, in experiment [2], the inhibition result was “Dose-dependent effect”. The IC50 is 0.00035 µM in experiment [3], greater than 25 µM in [8] and greater than 25 µM in experiment [9]. In addition, the Activity was 35.22% in [4] and “Dose-dependent effect” in experiment [6]. In addition, the viability at 2.5 µM in experiment [5] came out at 54%. Further, in experiment [7], the inhibition entry was “Active”. Also, the viability at 5 µM in [10] worked out at 46.1%.
